The source made the active and inactive calls.
Key:
Rattus norvegicus [1] = assay: Neurobiological activity in ip dosed Sprague-Dawley rat assessed as increase in number of rat choosing drug associated lever treated 15 mins prior to test by drug discrimination test; type: functional
Rattus norvegicus [2] = assay: Neurobiological activity in Sprague-Dawley rat assessed as increase in number of rat choosing drug associated lever at 0.25 to 0.625 mg/kg, ip treated 15 mins prior to test by drug discrimination test; type: functional, organism-based
In short: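 Male Sprague-Dawley rats (n=13), water-restricted to 80-90% free-feeding weight, trained in a two-lever water-reinforced task (FR 20) to discriminate 0.75 mg/kg WAY163909 ip from saline (1 mL/kg). Test drug given ip 15 min before the 15-min session. Read-out is the percentage of rats choosing the drug lever. ED50 is taken from log-probit analysis.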

Rattus norvegicus [3] = assay: Neurobiological activity in Sprague-Dawley rat assessed as increase in number of rat choosing drug associated lever at 1 mg/kg, ip treated 15 mins prior to test by drug discrimination test relative to control; type: functional
In short: (§1)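 Male Sprague-Dawley rats (n = 13, 300–325 g) held at 80–90% free-feeding weight by water restriction. Trained to discriminate WAY163909 0.75 mg/kg ip from saline, 1 mL/kg, 15 min pretreatment. Two-lever, water-reinforced, FR20, 15 min sessions. Criterion ≥80% correct responding for 10 sessions. Test doses given ip 15 min pretest. Read-out: percentage of rats choosing the drug lever.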

Rattus norvegicus [4] = assay: Neurobiological activity in Sprague-Dawley rat assessed as increase in number of rat choosing drug associated lever at 0.625 mg/kg, ip treated 15 mins prior to test by drug discrimination test relative to control; type: functional; in short: as §1
Rattus norvegicus [5] = assay: Neurobiological activity in Sprague-Dawley rat assessed as increase in number of rat choosing drug associated lever at 0.75 mg/kg, ip treated 15 mins prior to test by drug discrimination test relative to control; type: functional; in short: as §1
Rattus norvegicus [6] = assay: Neurobiological activity in Sprague-Dawley rat assessed as increase in number of rat choosing drug associated lever at 0.5 mg/kg, ip treated 15 mins prior to test by drug discrimination test relative to control; type: functional; in short: as §1
[7] = target: T1, 5-hydroxytryptamine receptor 2C (Homo sapiens, UniProt P28335); assay: Agonist activity at human 5HT2CR expressed in CHO cells assessed as increase in intracellular calcium release at 1 nM incubated for 15 mins measured at 1 secs interval for 120 secs by calcium 4 dye based FLIPR assay relative to 5-HT; type: cell-based; conditions: 0.001 µM
T1 sequence (P28335 whole entry): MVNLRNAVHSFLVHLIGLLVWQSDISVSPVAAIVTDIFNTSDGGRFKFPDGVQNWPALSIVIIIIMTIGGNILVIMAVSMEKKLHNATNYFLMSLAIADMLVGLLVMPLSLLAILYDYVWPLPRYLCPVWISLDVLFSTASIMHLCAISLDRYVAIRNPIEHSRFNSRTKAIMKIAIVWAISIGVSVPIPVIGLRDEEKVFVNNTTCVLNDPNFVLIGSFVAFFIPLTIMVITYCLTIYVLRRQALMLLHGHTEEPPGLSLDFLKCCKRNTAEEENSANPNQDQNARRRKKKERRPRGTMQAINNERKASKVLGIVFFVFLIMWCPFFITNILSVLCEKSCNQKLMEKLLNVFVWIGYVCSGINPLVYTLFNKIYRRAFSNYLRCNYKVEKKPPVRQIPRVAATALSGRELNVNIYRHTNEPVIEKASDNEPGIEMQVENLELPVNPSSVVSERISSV
In short: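 h5-HT2CR (unedited INI isoform) stably expressed in CHO cells; cells plated ~24 h, serum-free medium 3 h, then Calcium 4 dye with 2.5 mM probenecid in Ca/Mg-free HBSS pH 7.4 for 60 min at 37°C plus 15 min at room temperature. Compound given alone, read for 15 min before 5-HT. Peak fluorescence is expressed relative to the 5-HT Emax. 4-6 biological replicates, each in triplicate.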

[8] = target: T2, 5-hydroxytryptamine receptor 2C (Homo sapiens) (UniProt P28335); assay: Positive allosteric modulation of human 5HT2CR expressed in CHO cells assessed as increase in 5-HT induced intracellular calcium release at 1 nM preincubated for 15 mins followed by 5-HT addition and measured at 1 secs interval for 360 secs by calcium 4 dye based FLIPR assay relative to 5-HT; type: functional, cell-based
T2 sequence (whole entry): T1 sequence (P28335 whole entry)
In short: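 CHO cells stably expressing human unedited (INI) 5-HT2C receptor, serum-starved 3 h, then loaded 60 min at 37 °C with Calcium 4 dye and 2.5 mM probenecid in HBSS (pH 7.4). Compound added 15 min before 5-HT (10 pM–10 μM). FLIPR read every 1 s for 360 s; peak height; Emax by 4-parameter fit, 4–6 biological replicates in triplicate, relative to 5-HT alone.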

5-HT2A receptor = 5-HT2A receptor (Homo sapiens, UniProt P28223); assay: Positive allosteric modulation of human 5HT2AR expressed in CHO cells assessed as increase in 5-HT induced intracellular calcium release at 1 nM preincubated for 15 mins followed by 5-HT addition and measured at 1 secs interval for 360 secs by calcium 4 dye based FLIPR assay relative to 5-HT; type: cell-based; conditions: CHO cells expressing human 5HT2AR
In short: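 CHO cells stably expressing human 5-HT2AR, serum-starved 3 h, then loaded with Calcium 4 dye plus 2.5 mM probenecid in HBSS (no Ca/Mg, pH 7.4) for 60 min at 37°C and 15 min at room temperature. Test compound added 15 min before 5-HT (10 pM-10 μM). FLIPR fluorescence read every 1 s for 360 s after 5-HT. Emax from 4-parameter fit, normalized to 5-HT maximum.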

Chain of 5-HT2A receptor (P28223 whole entry): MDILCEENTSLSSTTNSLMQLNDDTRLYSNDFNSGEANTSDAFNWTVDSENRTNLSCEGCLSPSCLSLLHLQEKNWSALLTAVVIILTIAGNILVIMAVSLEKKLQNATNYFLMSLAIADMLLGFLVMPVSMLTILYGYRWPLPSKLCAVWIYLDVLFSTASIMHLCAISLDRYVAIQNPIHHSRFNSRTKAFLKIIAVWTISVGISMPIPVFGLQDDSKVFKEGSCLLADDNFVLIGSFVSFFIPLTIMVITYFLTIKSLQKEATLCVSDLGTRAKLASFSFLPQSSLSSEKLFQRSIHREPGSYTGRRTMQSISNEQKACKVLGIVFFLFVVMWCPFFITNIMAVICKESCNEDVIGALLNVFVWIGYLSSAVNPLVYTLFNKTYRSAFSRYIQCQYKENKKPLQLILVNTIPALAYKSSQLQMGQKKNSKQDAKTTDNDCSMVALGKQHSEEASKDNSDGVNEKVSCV

Row | Structure (SMILES) | Activity [7] | Emax [8] [%] | further results
1 | c1cc2c3c(c1)[C@H]1CCC[C@H]1N3CCNC2 |  |  | ED50 (Rattus norvegicus [1]): 0.51 mg/kg; Activity (Rattus norvegicus [2]): Active; Activity (Rattus norvegicus [3]): 100%; Activity (Rattus norvegicus [4]): 54%; Activity (Rattus norvegicus [5]): 92%; Activity (Rattus norvegicus [6]): 46%
2 | O=C(NC[C@H](O)CO)[C@@H]1C[C@H](CCc2ccccc2)CCN1 | Not Active | 108 | 
3 | O=C(NC[C@H](O)CO)[C@@H]1C[C@H](CCC2CCCCC2)CCN1 | Not Active | 110 | 
4 | Cc1ccc(CC[C@H]2CCN[C@@H](C(=O)N[C@H](CO)[C@H](O)c3ccccc3)C2)cc1 | Not Active | 98.9 | 
5 | O=C(N[C@H](CO)[C@H](O)c1ccccc1)[C@@H]1C[C@H](c2ccccc2)CCN1 | Not Active | 103 | 
6 | CC(C)(C)c1ccc(CC[C@H]2CCN[C@@H](C(=O)N[C@H](CO)[C@H](O)c3ccccc3)C2)cc1 | Not Active | 107 | 
7 | O=C(N[C@H](CO)[C@H](O)c1ccccc1)[C@@H]1C[C@H](CCc2ccccc2)CCN1 | Not Active | 110 | Emax at 0.1 h, 0.001 µM (5-HT2A receptor): 104%
8 | O=C(N[C@H](CO)[C@H](O)c1ccccc1)[C@H]1C[C@@H](c2ccccc2)CCN1 | Not Active | 118 | Emax at 0.1 h, 0.001 µM (5-HT2A receptor): 103%
9 | CC(C)(C)c1ccc(CC[C@@H]2CCN[C@H](C(=O)N[C@H](CO)[C@H](O)c3ccccc3)C2)cc1 | Not Active | 115 | 
10 | O=C(N[C@H](CO)[C@H](O)c1ccccc1)[C@H]1C[C@@H](CCc2ccccc2)CCN1 | Not Active | 109 | 
11 | Cc1ccc(CC[C@@H]2CCN[C@H](C(=O)N[C@H](CO)[C@H](O)c3ccccc3)C2)cc1 | Not Active | 99.3 | 
12 | O=C(NC[C@H](O)CO)[C@@H]1C[C@H](C2CCCCC2)CCN1 (mixture of isomers) | Not Active | 118 | Emax at 0.1 h, 0.001 µM (5-HT2A receptor): 97.8%
13 | O=C(NCCCN1CCOCC1)[C@@H]1C[C@H](CCc2ccccc2)CCN1 (racemic) | Not Active | 118 | Emax at 0.1 h, 0.001 µM (5-HT2A receptor): 97.9%
14 | O=C(NCCN1CCOCC1)[C@@H]1C[C@H](CCc2ccccc2)CCN1 (racemic) | Not Active | 94.2 | 
15 | O=C(NCCN1CCOCC1)[C@@H]1C[C@H](c2ccccc2)CCN1 (racemic) | Not Active | 114 | 
16 | O=C(NC(CO)CO)[C@@H]1C[C@H](c2ccccc2)CCN1 (racemic) | Not Active | 119 | Emax at 0.1 h, 0.001 µM (5-HT2A receptor): 99.3%
17 | O=C(NCCN1CCOCC1)[C@@H]1C[C@H](C2CCCCC2)CCN1 (racemic) | Not Active | 121 | 
18 | O=C(NCCN1CCOCC1)[C@@H]1C[C@H](CCC2CCCCC2)CCN1 (racemic) | Not Active | 110 | 
19 | O=C(NCCCN1CCOCC1)[C@@H]1C[C@H](CCC2CCCCC2)CCN1 (racemic) | Not Active | 118 | Emax at 0.1 h, 0.001 µM (5-HT2A receptor): 97.2%
20 | O=C(NC(CO)CO)[C@@H]1C[C@H](C2CCCCC2)CCN1 (racemic) | Not Active | 119 | 
21 | CCCCCCCCCCC[C@@H]1CCN[C@H](C(=O)NCC(O)CO)C1 (relative stereo) | Not Active |  | 
22 | O=C(NC(CO)CO)[C@@H]1C[C@H](CCc2ccccc2)CCN1 (relative stereo) | Not Active | 101 | 
23 | O=C(NC(CO)CO)[C@@H]1C[C@H](CCC2CCCCC2)CCN1 (relative stereo) | Not Active | 106 | 
